# Reference: ChEMBL document CHEMBL5046320, “A Stepwise Targeting Curcumin Derivative, Ser@TPP@CUR, for Acute Kidney Injury” (ACS Med Chem Lett, 2022)
# The source made the active and inactive calls. No cut-off for these calls is given here.
# Columns and labels:
# [1] = test system: Kidney; assay: Nephroprotective activity against acute kidney injured Balb/c mouse kidney assessed as decrease in vacuolar degeneration at 4 mg/kg,iv by H and E staining based assay; format: functional, organism-based
# Method in brief: (§1)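 Renal tissue of AKI mice stained with H&E and examined by optical microscopy for tubular epithelial swelling, vacuolar degeneration and brush border loss; treatment at CUR 4 mg/kg.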
# [2] = test system: Kidney; assay: Anti-inflammatory activity against LPS-induced acute kidney injured Balb/c mouse model assessed as reduction in kidney TNF alpha level at 4 mg/kg,iv by ELISA; format: functional, organism-based
# Method in brief: (§2)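 TNF-α and IL-6 measured by ELISA in renal tissue of LPS-induced AKI mice after CUR-based treatment (CUR, 4 mg/kg); n = 6.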
# [3] = test system: Kidney; assay: Nephroprotective activity against acute kidney injured Balb/c mouse kidney assessed as decrease in disappeared and expanded tubular border brush at 4 mg/kg,iv by H and E staining based assay; format: functional, organism-based; method in brief: as §1
# [4] = test system: Mus musculus; assay: Nephroprotective activity against LPS-induced acute kidney injured Balb/c mouse model assessed as reduction in serum creatinine level at 4 mg/kg,iv by automatic biochemical analysis; format: functional, organism-based
# Method in brief: (§3)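 Scr and BUN measured on automatic biochemical analyzer 24 h after administration (CUR, 4 mg/kg) to LPS-induced AKI mice; n = 6.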
# [5] = Drug uptake in human HK-2 cells assessed as increase in fluorescence intensity pretreated with LPS for 12 hrs followed by compound addition incubated for 6 hrs by mitotracker red based inverted microscopic analysis; format: ADME, cell-based; conditions: hk-2, 6 h
# Method in brief: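 HK-2 cells co-stained with MitoTracker Red; mitochondrial colocalization of compound imaged by fluorescence microscopy; free CUR as control.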
# [6] = Drug uptake in LPS stimulated human HK-2 cells pretreated with LPS for 12 hrs followed by compound addition incubated for 2 to 6 hrs by inversed fluorescence microscope analysis; format: ADME, cell-based; conditions: time 2-6 hrs
# Method in brief: (§4)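 HK-2 cells with or without LPS treatment incubated with compound for 2.0 and 6.0 h; uptake imaged by fluorescence microscopy; flow cytometry at 2.0 h.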
# [7] = test system: HK-2; assay: Nephroprotective activity against LPS induced human HK-2 cells assessed as increase in cell viability at 3 ug/ml incubated for 24 hrs by MTT assay relative to control; format: functional; conditions: dose 3 µg/ml
# Method in brief: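 HK-2 cells exposed to 15 μg/mL LPS for 24 h; viability assessed by MTT assay; n = 6.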
# [8] = test system: Kidney; assay: Nephroprotective activity against acute kidney injured Balb/c mouse kidney assessed as decrease in swollen tubular epithelial cells at 4 mg/kg,iv by H and E staining based assay; format: functional, organism-based; method in brief: as §1
# [9] = test system: Kidney; assay: Anti-inflammatory activity against LPS-induced acute kidney injured Balb/c mouse model assessed as reduction in kidney IL-6 level at 4 mg/kg,iv by ELISA; format: functional, organism-based; method in brief: as §2
# [10] = test system: Mus musculus; assay: Antioxidant activity against LPS-induced acute kidney injured Balb/c mouse mitochondrial fraction of kidney assessed as reduction of H2O2 generation at 4 mg/kg,iv by Amplex Red dye Hydrogen Peroxide assay; format: functional, organism-based; conditions: Mitochondria
# Method in brief: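 Mitochondria isolated intact from renal tissue of LPS-induced AKI mice; H₂O₂ production measured with Amplex Red H₂O₂/peroxidase detection kit after treatment at CUR 4 mg/kg; n = 6.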
# [11] = test system: Kidney; assay: Antioxidant activity against LPS-induced acute kidney injured Balb/c mouse model assessed as increase in kidney GSH level at 4 mg/kg,iv; format: functional, organism-based
# Method in brief: (§5)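 SOD, GSH and MDA levels determined in renal tissue of LPS-induced AKI mice after treatment at CUR 4 mg/kg; n = 6.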
# [12] = test system: HK-2; assay: Induction of apoptosis in LPS-induced HK-2 cells assessed as increase in mitochondrial cytochrome C protein expression pretreated with LPS followed by compound addition incubated for 24 hrs by immunoblotting analysis; format: functional, cell-based; conditions: Homo sapiens
# Method in brief: (§6)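 LPS-treated HK-2 cells; cytochrome c in mitochondrial and cytosolic fractions, cleaved caspase-9 and cleaved caspase-3 detected by immunoblot, normalised to β-actin; mean ± SD, n = 3.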
# [13] = Drug uptake in LPS induced inflammation in human HK-2 cells assessed as decrease internalization in presence of Ser pretreated with LPS for 6 hr followed by compound addition incubated for 2 hr by flow cytometry; conditions: hk-2, 2 h
# [14] = Drug distribution in kidney of acute kidney injured Balb/c mouse model assessed as KIM1 receptor mediated endocytosis at 4 mg/kg, iv by fluorescence imaging based assay; format: ADME, organism-based; conditions: in vivo
# Method in brief: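 Renal tissue of AKI mice examined by fluorescence imaging for colocalization of compound (green) with immunostained KIM-1 receptor (red); free CUR as control.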
# [15] = Drug distribution in kidney of Balb/c mouse model assessed as increase in CUR level at 4 mg/kg, iv after 2 hrs of administration by IVIS Lumina III analysis; format: ADME, organism-based; conditions: in vivo
# Method in brief: (§7)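 Normal or AKI mice given intravenous dose (CUR, 4 mg/kg); heart, lung, liver, spleen and kidney imaged ex vivo 2 h later on IVIS Lumina III; tissue distribution as mean ± SD, n = 6.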
# [16] = Drug uptake in LPS stimulated human HK-2 cells pretreated with LPS for 12 hrs followed by compound addition incubated for 2 to 6 hrs by flow cytometry method; format: ADME, cell-based; conditions: time 2-6 hrs; method in brief: as §4
# [17] = test system: Mus musculus; assay: Nephroprotective activity against LPS-induced acute kidney injured Balb/c mouse model assessed as reduction in blood urea nitrogen level at 4 mg/kg,iv by automatic biochemical analysis; format: functional, organism-based; method in brief: as §3
# [18] = Drug uptake in human HK-2 cells incubated for 2 to 6 hrs by inversed fluorescence microscope analysis; format: ADME, cell-based; conditions: time 2-6 hrs; method in brief: as §4
# [19] = test system: Kidney; assay: Antioxidant activity against acute kidney injured Balb/c mouse kidney assessed as reduction of nitrotyrosine expression at 4 mg/kg,iv by immunohistochemistry analysis; format: functional, organism-based
# Method in brief: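 Renal sections from AKI mice stained by immunohistochemistry for nitrotyrosine after treatment at CUR 4 mg/kg; scale bar 50 μm.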
# [20] = test system: HK-2; assay: Antioxidant activity in human HK-2 cells assessed as reduction in LPS induced mitochondrial reactive oxygen species generation at 7.16 ug/ml pretreated with LPS for 24 hr followed by compound addition incubated for 2 hr by MitoSOX staining based inverted fluorescent microscopic analysis; format: functional, cell-based; conditions: dose 7.16 µg/ml
# Method in brief: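 LPS-treated HK-2 cells exposed to test agent (7.16 μg/mL); mitochondrial superoxide visualised with MitoSOX Red indicator by fluorescence imaging.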
# [21] = test system: Kidney; assay: Antioxidant activity against LPS-induced acute kidney injured Balb/c mouse model assessed as reduction of increased MDA level at 4 mg/kg,iv; format: functional, organism-based; method in brief: as §5
# [22] = test system: HK-2; assay: Antioxidant activity in human HK-2 cells assessed as reduction in LPS induced intracellular nitrotyrosine expression level pretreated with LPS for 24 hr followed by compound addition incubated for 2 hr by fluorescence imaging based assay; format: functional, cell-based
# [23] = test system: HK-2; assay: Induction of apoptosis in LPS-induced HK-2 cells assessed as inhibition of cleaved caspase-3 protein expression pretreated with LPS followed by compound addition incubated for 24 hrs by immunoblotting analysis; format: functional, cell-based; conditions: Homo sapiens; method in brief: as §6
# [24] = Drug distribution in kidney of acute kidney injured Balb/c mouse model assessed as increase in CUR level at 4 mg/kg, iv after 2 hrs of administration by IVIS Lumina III analysis; format: ADME, organism-based; conditions: in vivo; method in brief: as §7
# [25] = test system: HK-2; assay: Induction of apoptosis in LPS-induced human HK-2 cells assessed as inhibition of cytochrome c protein expression pretreated with LPS followed by compound addition incubated for 24 hrs by immunoblotting analysis; format: functional, cell-based; method in brief: as §6
# [26] = test system: HK-2; assay: Induction of apoptosis in LPS-induced HK-2 cells assessed as inhibition of cleaved caspase-9 protein expression pretreated with LPS followed by compound addition incubated for 24 hrs by immunoblotting analysis; format: functional, cell-based; conditions: Homo sapiens; method in brief: as §6
# [27] = test system: Kidney; assay: Antioxidant activity against LPS-induced acute kidney injured Balb/c mouse model assessed as increase in kidney superoxide dismutase level at 4 mg/kg,iv; format: functional, organism-based; method in brief: as §5
smiles,measurement,setting,value
COc1cc(/C=C/C(=O)CC(=O)/C=C/c2ccc(OC(=O)C(N)CO)c(OC)c2)ccc1OC(=O)CCCC[P+](c1ccccc1)(c1ccccc1)c1ccccc1.[Br-] (configuration not stated),Activity,[1],Active
same,Activity,[2],Active
same,Activity,[3],Active
same,Activity,[4],Active
same,Drug uptake,[5],Active
same,Drug uptake,[6],Active
same,Activity,[7],40%
same,Activity,[8],Active
same,Activity,[9],Active
same,Activity,[10],Active
same,Activity,[11],Active
same,Activity,[12],Active
same,Drug uptake,[13],Active
same,Drug uptake,[14],Active
same,Drug uptake,[15],Not Active
same,Drug uptake,[16],Active
same,Activity,[17],Active
same,Drug uptake,[18],Not Active
same,Activity,[19],Active
same,Activity,[20],Active
same,Activity,[21],Active
same,Activity,[22],Active
same,Activity,[23],Active
same,Drug uptake,[24],Active
same,Activity,[25],Active
same,Activity,[26],Active
same,Activity,[27],Active
